A short description of series [1]: folding enthalpy; higher = less favourable; fluorescence melt of hairpins on a sequencing array, two-state fit. Particulars: sodium 0.088 M. In outline:
(§1)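 With Cy3 and quencher oligos annealed, library hairpins on a sequenced MiSeq flow cell were imaged for Cy3 fluorescence in 50 mM Na-HEPES pH 8.0, 25 mM NaCl, in 2.5 °C steps up to 60 °C. Melting temperature and folding enthalpy were derived from bootstrapped two-state fits of signals normalised to pre-quench Cy3 and to control constructs. Four replicates were combined by inverse variance, with fitted temperatures raised by 9.35 °C to match UV melts.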

A short description of series [2]: melting temperature; fluorescence melt of hairpins on a sequencing array, two-state fit, raised by 9.35 °C to match UV melts. As to conditions: sodium 0.088 M. In outline: as §1

As for GTGCCCTCGAAAGAGCAC (((..(((....)))))), the folding enthalpy in series [1] is -18.8 kcal/mol. Also, the Tm in series [2] is 43 °C.
Consider GCGTAACGAAAGTTGCGC (((.(((....))).))), for which the folding enthalpy in series [1] was -53 kcal/mol. The Tm in series [2] was 63 °C.
The like results for GTTGTCTCGAAAGAGAAC (((..(((....)))))) were, in that order, -22.2 kcal/mol and 46.1 °C.
As to GCTGGGCGAAAGCACGGC ((.(.((....)).).)), in series [1], the folding enthalpy was -21.2 kcal/mol. For the same sequence, in series [2], the Tm was determined as 69.1 °C.
In the case of GATCAGGCGCTGATC ((((((...)))))), the folding enthalpy in series [1] is -33.8 kcal/mol. The Tm in series [2] turned out to be 47.9 °C.
The corresponding values for GCCAAAACGAAAGTTGGC (((..(((....)))))) are -30.7 kcal/mol and 51.4 °C.
In the case of CGCTTGAAAAAGCG (((((....))))), the folding enthalpy in series [1] was -23.3 kcal/mol. Also, the Tm in series [2] was determined as 58.2 °C.
Turning to GATCTATGCGTAGATC ((((((....)))))), the folding enthalpy in series [1] is -41.5 kcal/mol. In addition, the Tm in series [2] stood at 48.2 °C.
Turning to GTCCTCCCGAAAGGGGAC (((..(((....)))))), in series [1], the folding enthalpy was -14.3 kcal/mol. In series [2], the Tm was 44.8 °C.
The corresponding values for GCTTTCGAAAGAAGAAGC ((((((....)))..))) are -22.2 kcal/mol and 32.1 °C.
As to GATCGAATGTCGATC ((((((...)))))), the folding enthalpy in series [1] was -31.5 kcal/mol. Also, in series [2], the Tm stood at 50.6 °C.
As to GCCTGTGGAAACATGGGC (((..((....))..))), the folding enthalpy in series [1] was -29.4 kcal/mol. The Tm in series [2] came out at 47.4 °C.
Regarding GCGCACTCGAAAGAGCGC (((..(((....)))))), the folding enthalpy in series [1] is -23.6 kcal/mol. Further, in series [2], the Tm was 57.1 °C.
Take GGTGTCGGAAACGACGCC ((.((((....)))).)): the folding enthalpy in series [1] is -28.6 kcal/mol. The Tm in series [2] came out at 64.5 °C.
Turning to GCGATAGGAAACTACCGC (((.(((....))).))), in series [1], the folding enthalpy is -28.5 kcal/mol. In series [2], the Tm is 44.7 °C.
On to GGACTCGGAAACGGGTCC ((((.((....)).)))), for which the folding enthalpy in series [1] is -36.4 kcal/mol. In addition, the Tm in series [2] was 57.4 °C.
Take GCGTCTCCGAAAGGACGC (((..(((....)))))): the folding enthalpy in series [1] is -33.1 kcal/mol. Besides, in series [2], the Tm is 56.8 °C.
In the case of GACAAAGAAATTTGTC ((((((....)))))), the folding enthalpy in series [1] was -27.6 kcal/mol. For the same sequence, in series [2], the Tm was found to be 43.4 °C.
The corresponding values for GATCACGAAAGTGATATC ((((((....)))..))) are -17.3 kcal/mol and 50.5 °C.
As to GAAGACGAAAGTCGATTC ((((((....)))..))), in series [1], the folding enthalpy was -24.1 kcal/mol. For the same sequence, the Tm in series [2] was found to be 47.4 °C.
As to GACACTGGAAACAGCGTC (((.(((....))).))), the folding enthalpy in series [1] is -35.2 kcal/mol. In addition, the Tm in series [2] stood at 46.4 °C.
On to GGGGGCGGAAACACCCCC (((((.(....).))))), for which the folding enthalpy in series [1] is -39.3 kcal/mol. In addition, the Tm in series [2] came out at 56.9 °C.
For the sequence GCAACTGGAAACAGCTGC (((.(((....))).))), in series [1], the folding enthalpy was -35.8 kcal/mol. Besides, in series [2], the Tm is 46.2 °C.
CGCGGAATTCTCCGCG ((((((....)))))): the folding enthalpy in series [1] was -32 kcal/mol. Besides, the Tm in series [2] is 69.3 °C.
Regarding GTCCGCGAAAGCGAGGAC ((((((....)))..))), the folding enthalpy in series [1] is -21 kcal/mol. For the same sequence, the Tm in series [2] was 54.9 °C.
With GCGAAGGTTCGC ((((....)))), the folding enthalpy in series [1] was -20.8 kcal/mol. Besides, in series [2], the Tm was determined as 50.4 °C.
Regarding CGCGCGGAAACGCTGGCG ((((((....)))..))), in series [1], the folding enthalpy was -29.6 kcal/mol. Besides, in series [2], the Tm turned out to be 53.7 °C.
The corresponding values for GGTCCAGCGAAAGCTACC (((..(((....)))))) are -10.7 kcal/mol and 30.1 °C.
For GGAGTCGAAAGACTATCC ((((((....)))..))), the folding enthalpy in series [1] was -13.8 kcal/mol. Moreover, in series [2], the Tm stood at 32.9 °C.
GCCGATGGAAACATCGAC (.(((((....))))).): in series [1], the folding enthalpy was -16.3 kcal/mol. The Tm in series [2] is 48 °C.
Consider GGATCGTCGAAAGACTCC (((..(((....)))))), for which the folding enthalpy in series [1] was -11.8 kcal/mol. For the same sequence, the Tm in series [2] stood at 28.9 °C.
As to GAGGAGGAAACTCCTC ((((((....)))))), the folding enthalpy in series [1] is -31.2 kcal/mol. In series [2], the Tm was 55.9 °C.
With GCTGAACCGAAAGGTAGC (((..(((....)))))), the folding enthalpy in series [1] was -21.9 kcal/mol. In series [2], the Tm worked out at 42.1 °C.
For CGATAACGGAAACGTTCG (((..(((....)))))), the folding enthalpy in series [1] is -16.1 kcal/mol. Further, the Tm in series [2] was 35.6 °C.
The like results for CGGCCGGAAACGGCGCCG ((((((....)))..))) were, in that order, -8.21 kcal/mol and 39.2 °C.
On to GGCCTAGAAATAGGCC ((((((....)))))), for which the folding enthalpy in series [1] is -34.9 kcal/mol. The Tm in series [2] was determined as 62.8 °C.
The like results for GCTTTAGCGAAAGCTAGC (((..(((....)))))) were, in that order, -8.44 kcal/mol and 42.3 °C.
Turning to AATTCGAAAGAATT (((((....))))), in series [1], the folding enthalpy is -14.3 kcal/mol. Besides, the Tm in series [2] worked out at 43.3 °C.
With GCCCAAGGAAACTTGGAC (.(((((....))))).), the folding enthalpy in series [1] was -19.6 kcal/mol. The Tm in series [2] came to 38 °C.
Consider GGTGGTTCGAAAGAAACC (((..(((....)))))), for which, in series [1], the folding enthalpy was -20.4 kcal/mol. In addition, in series [2], the Tm worked out at 41.5 °C.
Turning to GAATAGCGAAAGCTGTTC (((.(((....))).))), the folding enthalpy in series [1] was -39.9 kcal/mol. Further, the Tm in series [2] came to 51.5 °C.
Regarding GCTAACGAAAGTTGAGC ((((((....))).))), the folding enthalpy in series [1] was -26.1 kcal/mol. Moreover, in series [2], the Tm was 41.5 °C.
As for GATAAACGAAAGTTGATC (((.(((....))).))), the folding enthalpy in series [1] was -23.4 kcal/mol. Further, the Tm in series [2] is 39.4 °C.
The like results for GATCGGACAACCGATC ((((((....)))))) were, in that order, -34.7 kcal/mol and 53.5 °C.
In the case of GTTCTGGGAAACCAGGAC ((.((((....)))).)), the folding enthalpy in series [1] was -31.8 kcal/mol. Also, in series [2], the Tm worked out at 49.1 °C.
Regarding GTAGGGCGAAAGCCATAC (((.(((....))).))), the folding enthalpy in series [1] was -22.2 kcal/mol. Further, the Tm in series [2] was determined as 55.6 °C.
As to GAGTCCGAAAGGATCCTC ((((((....)))..))), the folding enthalpy in series [1] was -12.1 kcal/mol. Besides, the Tm in series [2] turned out to be 34.1 °C.
The corresponding values for GATCAGCACGCTGATC ((((((....)))))) are -42.1 kcal/mol and 62.3 °C.
As to GGTCGTGGAAACACGGTC (..((((....))))..), the folding enthalpy in series [1] was -15.8 kcal/mol. For the same sequence, the Tm in series [2] came out at 41.4 °C.
As for GTTAAGCCGAAAGGCAAC (((..(((....)))))), the folding enthalpy in series [1] is -10.5 kcal/mol. For the same sequence, the Tm in series [2] turned out to be 32.9 °C.
Consider GAACTCGGAAACGGGTTC ((((.((....)).)))), for which the folding enthalpy in series [1] was -35.1 kcal/mol. Also, the Tm in series [2] was 50.4 °C.
As to GACCCCGAAAGGGTCGTC ((((((....)))..))), in series [1], the folding enthalpy was -24.6 kcal/mol. Also, the Tm in series [2] was 58.2 °C.
With GCCCGTTCGAAAGAAGGC (((..(((....)))))), the folding enthalpy in series [1] is -12.3 kcal/mol. Besides, the Tm in series [2] was determined as 33.1 °C.
Take GTCGCATCGAAAGATGAC (((..(((....)))))): the folding enthalpy in series [1] is -13.4 kcal/mol. For the same sequence, the Tm in series [2] amounted to 28.9 °C.
The like results for GCACATGGAAACATGCAC (..((((....))))..) were, in that order, -15.2 kcal/mol and 28.2 °C.
On to GGCAGACGAAAGTCAGCC (((.(((....))).))), for which the folding enthalpy in series [1] is -32.8 kcal/mol. In addition, in series [2], the Tm stood at 64.4 °C.
In the case of GGAACCGAAAGGTTTCC ((((((....))).))), the folding enthalpy in series [1] was -18.5 kcal/mol. The Tm in series [2] came out at 53.8 °C.
GTCATCGCGAAAGCGGAC (((..(((....)))))): the folding enthalpy in series [1] was -11.1 kcal/mol. The Tm in series [2] was 39.9 °C.
The like results for GTAAAACGAAAGTTCTAC (((.(((....))).))) were, in that order, -13.9 kcal/mol and 27.6 °C.
On to GGCTAACGAAAGTTCGCC (((.(((....))).))), for which the folding enthalpy in series [1] is -44.2 kcal/mol. Moreover, the Tm in series [2] was found to be 52.9 °C.
The corresponding values for GCGCTGCGAAAGCTCCGC (((..((....))..))) are -20.5 kcal/mol and 49.4 °C.
For the sequence GCACATGGAAACATGCGC ((.((((....)))).)), in series [1], the folding enthalpy is -48.8 kcal/mol. Moreover, the Tm in series [2] amounted to 49.9 °C.
As to GCCGAGCGAAAGCTGCGC ((..(((....)))..)), in series [1], the folding enthalpy was -17.8 kcal/mol. In addition, the Tm in series [2] was found to be 56.4 °C.
For the sequence AGTTGGAAACAACT (((((....))))), the folding enthalpy in series [1] was -19.9 kcal/mol. Further, the Tm in series [2] amounted to 43.2 °C.
In the case of GACCAGGGAAACTTGGTC (((((.(....).))))), the folding enthalpy in series [1] was -37.8 kcal/mol. Also, the Tm in series [2] amounted to 47.8 °C.
GGTCCCCGAAAGGGACC (((.(((....)))))): the folding enthalpy in series [1] is -30.6 kcal/mol. Besides, in series [2], the Tm turned out to be 68.4 °C.
On to GCGGGAAACCGC ((((....)))), for which the folding enthalpy in series [1] was -22.9 kcal/mol. Moreover, in series [2], the Tm amounted to 67.3 °C.
Regarding GATCTAAAATAGATC ((((((...)))))), the folding enthalpy in series [1] was -17.1 kcal/mol. In addition, the Tm in series [2] is 38.6 °C.
Regarding GGGACCGAAAGGTGGCCC ((((((....)))..))), the folding enthalpy in series [1] is -19 kcal/mol. For the same sequence, the Tm in series [2] came out at 45.5 °C.
The like results for GATCTCTTCGAGATC ((((((...)))))) were, in that order, -36.9 kcal/mol and 55.4 °C.
The corresponding values for GAAGATACGAAAGTATTC (((..(((....)))))) are -8.74 kcal/mol and 27.7 °C.
Regarding GATCCGTTACGGATC ((((((...)))))), the folding enthalpy in series [1] is -34.6 kcal/mol. Besides, the Tm in series [2] is 63.9 °C.
The corresponding values for GTGGTAGGAAACCACCAC (((((.(....).))))) are -22.5 kcal/mol and 49.4 °C.
As to GTGATGGGAAACCATCAC (((((((....))))))), the folding enthalpy in series [1] is -43.8 kcal/mol. For the same sequence, the Tm in series [2] was found to be 64.6 °C.
